# Experimental data reported in ChEMBL document CHEMBL1122501, “Potential antiatherosclerotic agents. 2. (Aralkylamino)- and (alkylamino) benzoic acid analogues of cetaben” (1983).
# Assays:
# [1] = biological target: T1, Sterol O-acyltransferase 1 (Rattus norvegicus) (UniProt O70536); assay: In vitro inhibitory activity against acyl coenzyme A:cholesterol acyltransferase (ACAT); set-up: concentration or dose not given beside the values; conditions: concentration not given here
# T1 sequence (whole entry): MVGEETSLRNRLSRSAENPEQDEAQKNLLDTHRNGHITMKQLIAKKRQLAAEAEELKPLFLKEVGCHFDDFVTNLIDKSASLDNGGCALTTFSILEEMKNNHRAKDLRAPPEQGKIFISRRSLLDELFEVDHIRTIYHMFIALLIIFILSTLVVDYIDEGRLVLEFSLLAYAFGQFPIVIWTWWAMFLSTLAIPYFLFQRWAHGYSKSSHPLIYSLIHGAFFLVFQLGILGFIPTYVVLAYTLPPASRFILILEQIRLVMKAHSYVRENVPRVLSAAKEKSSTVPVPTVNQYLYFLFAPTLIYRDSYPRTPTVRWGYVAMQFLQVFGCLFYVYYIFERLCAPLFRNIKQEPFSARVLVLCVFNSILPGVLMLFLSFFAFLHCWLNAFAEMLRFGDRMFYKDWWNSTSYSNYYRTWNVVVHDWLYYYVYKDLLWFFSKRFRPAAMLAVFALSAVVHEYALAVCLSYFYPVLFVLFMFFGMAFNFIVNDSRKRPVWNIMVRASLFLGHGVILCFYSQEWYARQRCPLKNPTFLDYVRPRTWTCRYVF
# How it was run: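 ACAT enzyme from rat adrenal homogenate in 0.2 M KH2PO4 buffer pH 7.4, 1000g 15 min 5 °C supernatant (microsomal fraction). Supernatant + BSA (50 mg/mL) + compound at final 5.2 μg/mL + buffer preincubated 10 min 37 °C; [14C]oleoyl-CoA (0.4 μCi) added, 30 min 37 °C. Lipids extracted, TLC; cholesteryl ester zone counted. Mean % inhibition vs no-compound control; Student's t test.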
# [2] = system: Rattus norvegicus; assay: In vivo Triglyceride lowering activity at dose as 0.025% of the diet; format: functional
# How it was run: (§1)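 Male CFE or CD-1 Sprague-Dawley rats, 140-150 g; 8 per control group, 4 per test group. Compound mixed into ground chow (w/w) via MeOH-CHCl3 (1:3) solution, solvent evaporated; controls got solvent-treated chow. Fed ad libitum 5 days, food intake monitored, killed fed and bled. Serum sterols and triglycerides by adapted autoanalyzer methods; mean percent of control, Student's t test.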
# [3] = system: Rattus norvegicus; assay: In vivo Sterol lowering activity at dose as 0.025 % of the diet; format: functional; how it was run: as §1
# [4] = system: Rattus norvegicus; assay: In vivo Sterol lowering activity at dose as 0.05 % of the diet; format: functional; how it was run: as §1
# [5] = system: Rattus norvegicus; assay: In vivo sterol lowering activity dosed at 0.10 % of the diet; format: functional; how it was run: as §1
# [6] = system: Rattus norvegicus; assay: In vivo triglyceride lowering activity dosed at 0.05 % of the diet; format: functional; how it was run: as §1
# [7] = system: Rattus norvegicus; assay: In vivo triglyceride lowering activity dosed at 0.10 % of the diet; format: functional; how it was run: as §1
# [8] = system: Rattus norvegicus; assay: In vivo Triglyceride lowering activity at dose as 0.025 % of the diet; format: functional; how it was run: as §1
# [9] = system: Rattus norvegicus; assay: In vivo Sterol lowering activity at dose as 0.025 % of the diet.; format: functional; how it was run: as §1
# [10] = system: Rattus norvegicus; assay: In vivo Sterol lowering activity at dose as 0.05 % of the diet.; format: functional; how it was run: as §1
# [11] = system: Rattus norvegicus; assay: In vivo Sterol lowering activity at dose as 0.10 % of the diet.; format: functional; how it was run: as §1
# [12] = system: Rattus norvegicus; assay: In vivo Triglyceride lowering activity at dose as 0.017 % of the diet.; format: functional; how it was run: as §1
# [13] = system: Rattus norvegicus; assay: In vivo Sterol lowering activity at dose as 0.017 % of the diet.; format: functional; how it was run: as §1
# [14] = system: Rattus norvegicus; assay: In vivo Triglyceride lowering activity at dose as 0.05 % of the diet.; format: functional; how it was run: as §1
# [15] = system: Rattus norvegicus; assay: In vivo triglyceride lowering activity, dosed at 0.10 % of the diet.; format: functional; how it was run: as §1
# [16] = system: Rattus norvegicus; assay: In vivo Sterol lowering activity at dose as 0.01 % of the diet; format: functional; how it was run: as §1
# [17] = system: Rattus norvegicus; assay: In vivo Sterol lowering activity at dose as 0.03 % of the diet; format: functional; how it was run: as §1
# [18] = system: Rattus norvegicus; assay: In vivo triglyceride lowering activity, dosed at 0.03 % of the diet; format: functional; how it was run: as §1
# [19] = system: Rattus norvegicus; assay: In vivo Triglyceride lowering activity at dose as 0.01 % of the diet; format: functional; how it was run: as §1
# [20] = system: Rattus norvegicus; assay: In vivo Triglyceride lowering activity at dose as 0.03 % of the diet.; format: functional; how it was run: as §1
# [21] = system: Rattus norvegicus; assay: In vivo triglyceride lowering activity, dosed at 0.01 % of the diet.; format: functional; how it was run: as §1
SMILES,inhibition [1] [%],"serum sterol, percent of control [5] [%]",Diet [6] [%],"serum triglycerides, percent of control [7] [%]",Diet [8] [%],Diet [9] [%],Diet [10] [%],"serum sterol, percent of control [11] [%]",also measured
CCOC(=O)c1ccc(NCCCCCCCCc2ccccc2)cc1,< 50,98,<65,<54,–,–,–,–,Diet [2]: <61%; Diet [3]: 88%; Diet [4]: 96%
O=C(O)c1ccc(NCc2ccccc2)cc1,2,87,62,65,–,–,–,–,Diet [12]: 92%; Diet [13]: 101%; Diet [4]: 86%
CCOC(=O)c1ccc(NCCCc2ccccc2OC)cc1,64,–,–,–,61,96,107,107,Diet [14]: 66%; Diet [15]: 74%
O=C(O)c1ccc(NCCCCCCCCCCCc2ccccc2)cc1,< 24,<83,<69,<74,–,–,–,–,Diet [2]: <68%; Diet [3]: 83%; Diet [4]: <76%
O=C(O)c1ccc(NCCc2ccccc2)cc1,9,88,–,48,64,90,84,–,Diet [14]: 70%
C=CCCCCCCCC/C=C/CCCNc1ccc(C(=O)[O-])cc1.[Na+],–,86,90,87,106,–,–,–,Diet [16]: 88%; Diet [17]: 92%
CCOC(=O)c1ccc(NCc2ccc(OC)cc2)cc1,49,–,62,48,73,95,92,94,–
CCOC(=O)c1ccc(NCc2ccc(OCc3ccccc3)cc2)cc1,45,91,85,–,–,–,100,–,Diet [12]: 97%; Diet [13]: 105%; Diet [15]: 92%
CCOC(=O)c1ccc(NC/C=C/c2ccccc2)cc1,–,84,58,60,73,92,86,–,–
CCOC(=O)c1ccc(NCCCCCCCc2ccccc2)cc1,< 54,89,<82,<72,–,–,–,–,Diet [2]: <84%; Diet [3]: 90%; Diet [4]: 89%
O=C(O)c1ccc(NCCCCCCCCc2ccccc2)cc1,< 35,84,–,74,–,–,–,–,"serum triglycerides, percent of control [18]: 56%; Diet [19]: <54%; Diet [16]: 90%; Diet [17]: <78%"
O=C(O)c1ccc(NCCc2cccc3ccccc23)cc1,–,–,67,63,–,–,108,93,Diet [12]: 89%; Diet [13]: 108%
O=C(O)c1ccc(NCCCCCCCCCCc2ccccc2)cc1,< 44,<87,88,81,–,–,–,–,Diet [2]: <79%; Diet [3]: <87%; Diet [4]: 89%
CCOC(=O)c1ccc(NCCCc2ccc(F)cc2)cc1,25,81,–,–,–,–,–,–,Diet [20]: 71%; Diet [21]: 90%; Diet [15]: 68%; Diet [16]: 83%; Diet [17]: 78%
CCOC(=O)c1ccc(NCCCCCCCCCCc2ccccc2)cc1,< 63,<89,–,<77,–,–,–,–,"serum triglycerides, percent of control [18]: <58%; Diet [19]: 77%; Diet [16]: 100%; Diet [17]: <84%"
O=C(O)c1ccc(NCCCCCCCCCCCCc2cccs2)cc1,< 57,<70,–,<42,–,–,–,–,"serum triglycerides, percent of control [18]: <50%; Diet [19]: <59%; Diet [16]: 85%; Diet [17]: <81%"
O=C(O)c1ccc(NCCCCc2cccs2)cc1,10,–,–,–,–,–,98,77,Diet [12]: 94%; Diet [13]: 90%; Diet [14]: 89%; Diet [15]: 90%
CCCCCCCCc1ccc(CCCNc2ccc(C(=O)O)cc2)s1,< 27,<78,–,<57,–,–,–,–,"serum triglycerides, percent of control [18]: 72%; Diet [19]: 76%; Diet [16]: 88%; Diet [17]: <92%"

# Now from value to compound, other results behind:
inhibition [1] [%],SMILES,"serum sterol, percent of control [5] [%]",Diet [6] [%],"serum triglycerides, percent of control [7] [%]",Diet [8] [%],Diet [9] [%],Diet [10] [%],"serum sterol, percent of control [11] [%]",also measured
2,O=C(O)c1ccc(NCCCc2ccc(OCc3ccccc3)cc2)cc1,–,69,60,67,90,96,93,–
18,O=C(O)c1ccc(NCCc2ccc(OCc3ccccc3)cc2)cc1,–,–,–,70,100,103,–,Diet [11]: 86%; Diet [14]: 81%; Diet [15]: 84%
0,O=C(O)c1ccc(NCCc2ccc(F)cc2)cc1,–,50,54,72,104,86,91,–
61,CCOC(=O)c1ccc(NCCCc2ccccc2)cc1,79,56,57,77,94,–,–,Diet [4]: 77%
7,O=C(O)c1ccc(NCc2ccc(-c3ccccc3)cc2)cc1,–,70,42,61,98,98,90,–
5,O=C(O)c1ccc(NCCc2cccs2)cc1,–,–,–,–,–,81,88,Diet [12]: 121%; Diet [13]: 74%; Diet [14]: 97%; Diet [15]: 103%
< 28,O=C(O)c1ccc(NCCCCCCCCCc2ccccc2)cc1,92,<58,<68,–,–,–,–,Diet [2]: <50%; Diet [3]: 96%; Diet [4]: 96%
9,CCOC(=O)c1ccc(NCCc2cccc3ccccc23)cc1,–,–,73,–,–,103,94,Diet [12]: 112%; Diet [13]: 98%; Diet [14]: 80%
16,O=C(O)c1ccc(NCc2ccc(OCc3ccccc3)cc2)cc1,–,85,89,–,93,98,97,Diet [12]: 91%
45,CCOC(=O)c1ccc(NCc2ccccc2)cc1,86,–,–,–,–,–,–,"Diet [12]: 97%; serum triglycerides, percent of control [18]: 88%; Diet [13]: 108%; Diet [4]: 90%; Diet [15]: 78%"
50,CCOC(=O)c1ccc(NCCCc2ccc(OCc3ccccc3)cc2)cc1,–,46,56,56,86,86,–,Diet [11]: 96%
5,COc1ccc(CNc2ccc(C(=O)O)cc2)cc1,–,–,60,69,91,95,94,Diet [14]: 76%
